Source: ChEMBL document CHEMBL1777776, “Identification of 2-mercaptohexanoic acids as dual inhibitors of 5-lipoxygenase and microsomal prostaglandin E₂ synthase-1” (Bioorg Med Chem, 2011)
Activity calls are given as the source filed them. The calls are words filed in the database; no cut-off is given here.

Assays:
Prostaglandin E synthase = target: T1, Prostaglandin E synthase (Homo sapiens, UniProt O14684); experiment: Inhibition of mPGES-1 in human IL-1beta-stimulated A549 cell microsomes assessed as reduction of PGE2 formation from PGH2 after 15 mins; parameters: species or system Microsome
T1 sequence (O14684 whole entry): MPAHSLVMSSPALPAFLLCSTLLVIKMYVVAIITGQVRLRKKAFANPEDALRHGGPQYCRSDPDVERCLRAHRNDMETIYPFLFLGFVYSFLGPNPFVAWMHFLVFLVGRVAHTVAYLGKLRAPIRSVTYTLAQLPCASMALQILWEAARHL
Summary of the method: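 Microsomes from A549 cells stimulated 72 h with IL-1β (1 ng/ml), diluted to 50 µg/ml in 0.1 M potassium phosphate pH 7.4 with 2.5 mM glutathione. Preincubated with compound (1% DMSO final) 15 min at 4 °C. Reaction started with 20 µM PGH₂, run 1 min at 4 °C, stopped with FeCl₂/citric acid containing 11β-PGE₂; PGE₂ quantified. Mean of n = 3–5.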

[1] = target: T2, Polyunsaturated fatty acid 5-lipoxygenase (Homo sapiens, UniProt P09917); experiment: Inhibition of human recombinant 5-lipoxygenase expressed in Escherichia coli BL21 assessed as enzyme product formation using arachidonic acid as substrate after 10 mins by RP-HPLC analysis
T2 sequence (P09917 whole entry): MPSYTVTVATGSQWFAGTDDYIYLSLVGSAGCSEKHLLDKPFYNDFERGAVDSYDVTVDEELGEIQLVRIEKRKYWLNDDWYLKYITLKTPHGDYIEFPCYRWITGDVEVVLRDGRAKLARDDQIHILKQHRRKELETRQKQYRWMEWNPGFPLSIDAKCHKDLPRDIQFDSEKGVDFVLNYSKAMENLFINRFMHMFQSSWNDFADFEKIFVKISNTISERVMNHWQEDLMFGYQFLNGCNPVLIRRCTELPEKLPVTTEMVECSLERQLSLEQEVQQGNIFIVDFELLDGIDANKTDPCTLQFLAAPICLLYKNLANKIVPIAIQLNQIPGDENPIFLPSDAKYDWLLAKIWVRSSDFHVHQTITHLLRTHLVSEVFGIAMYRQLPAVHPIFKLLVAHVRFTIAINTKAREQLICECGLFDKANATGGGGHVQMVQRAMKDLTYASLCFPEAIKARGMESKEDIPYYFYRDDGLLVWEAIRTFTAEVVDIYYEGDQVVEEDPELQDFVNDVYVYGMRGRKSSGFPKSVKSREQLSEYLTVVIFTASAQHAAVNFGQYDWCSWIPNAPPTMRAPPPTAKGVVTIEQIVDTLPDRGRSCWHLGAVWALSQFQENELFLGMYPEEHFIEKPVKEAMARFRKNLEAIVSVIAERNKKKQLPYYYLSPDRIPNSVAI
Summary of the method: (§1)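 Human 5-LO expressed in E. coli BL21 (pT3-5LO), affinity-purified and used at once. 0.5 µg enzyme in 1 ml PBS/EDTA with 1 mM ATP preincubated with compound 5–10 min at 4 °C, then warmed 30 s at 37 °C. Reaction started with 2 mM CaCl₂ and AA (routinely 20 µM), with or without 1 µM 13(S)-HpODE. Run 10 min at 37 °C, stopped with ice-cold methanol, products analysed by HPLC. Washout: 10-fold dilution (10 to 1 µM).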

A549 = experiment: Cytotoxicity against human A549 cells assessed as cell viability at 10 uM after 16 hrs by MTT assay; assay type: cell-based; settings: a549, 5 h, in the assay text read “5 hrs” for “16 hrs”
Summary of the method: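 A549 cells plated at 4 × 10⁴ cells per well, incubated 16 h at 37 °C, 5% CO₂, then exposed to 10 µM compound or DMSO (≤0.3% final) for 5 h. MTT added for 4 h, formazan solubilized with SDS in 20 mM HCl, absorbance at 595 nm read relative to vehicle-treated cells.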

[2] = target: T3, Prostaglandin G/H synthase 1 (Ovis aries) (UniProt P05979); experiment: Inhibition of ovine COX1 assessed as residual activity at 10 uM after 5 mins
T3 sequence (whole entry): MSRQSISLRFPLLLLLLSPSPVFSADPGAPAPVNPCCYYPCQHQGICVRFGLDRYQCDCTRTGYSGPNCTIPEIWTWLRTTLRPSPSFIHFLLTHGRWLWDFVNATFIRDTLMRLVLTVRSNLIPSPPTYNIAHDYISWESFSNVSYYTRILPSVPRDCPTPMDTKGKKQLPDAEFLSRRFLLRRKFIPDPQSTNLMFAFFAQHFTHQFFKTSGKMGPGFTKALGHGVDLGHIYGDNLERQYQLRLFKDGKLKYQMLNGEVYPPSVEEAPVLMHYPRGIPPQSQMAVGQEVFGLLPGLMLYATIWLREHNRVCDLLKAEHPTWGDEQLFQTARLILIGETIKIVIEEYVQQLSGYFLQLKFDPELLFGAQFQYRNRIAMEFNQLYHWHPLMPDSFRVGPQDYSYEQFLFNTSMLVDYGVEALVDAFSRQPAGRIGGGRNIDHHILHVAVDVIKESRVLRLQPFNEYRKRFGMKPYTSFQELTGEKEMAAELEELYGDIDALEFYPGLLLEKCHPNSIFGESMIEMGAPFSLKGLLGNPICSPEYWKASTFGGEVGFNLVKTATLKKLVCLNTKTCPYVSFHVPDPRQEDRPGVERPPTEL
Summary of the method: (§2)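 Ovine COX-1 (50 units) or human recombinant COX-2 (20 units) in 1 ml 100 mM Tris pH 8 with 5 mM glutathione, 5 µM haemoglobin and 100 µM EDTA. Preincubated with 10 µM compound 5 min at 4 °C, warmed 60 s at 37 °C. Started with AA (5 µM for COX-1, 2 µM for COX-2), run 5 min at 37 °C. 12-HHT extracted and analysed by HPLC. n = 3.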

[3] = target: T4, Prostaglandin G/H synthase 2 (Homo sapiens) (UniProt P35354); experiment: Inhibition of human recombinant COX2 assessed as residual activity at 10 uM after 5 mins; summary of the method: as §2
T4 sequence (whole entry): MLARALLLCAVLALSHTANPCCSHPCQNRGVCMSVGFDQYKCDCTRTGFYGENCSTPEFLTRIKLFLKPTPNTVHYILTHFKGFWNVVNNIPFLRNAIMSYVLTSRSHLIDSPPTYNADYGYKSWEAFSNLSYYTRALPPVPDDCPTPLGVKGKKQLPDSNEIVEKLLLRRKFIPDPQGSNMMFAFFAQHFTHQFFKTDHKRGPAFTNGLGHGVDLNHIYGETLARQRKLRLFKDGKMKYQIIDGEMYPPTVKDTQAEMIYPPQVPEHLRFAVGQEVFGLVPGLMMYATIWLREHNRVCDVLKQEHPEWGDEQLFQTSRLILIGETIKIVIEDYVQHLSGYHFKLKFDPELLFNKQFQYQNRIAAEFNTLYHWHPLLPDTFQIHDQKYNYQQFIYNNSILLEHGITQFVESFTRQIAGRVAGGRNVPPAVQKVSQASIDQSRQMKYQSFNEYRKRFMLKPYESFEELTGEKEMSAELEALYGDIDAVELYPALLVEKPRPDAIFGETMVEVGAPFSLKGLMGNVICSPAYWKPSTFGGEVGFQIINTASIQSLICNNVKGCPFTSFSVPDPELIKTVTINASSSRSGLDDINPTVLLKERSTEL

[4] = target: T2, Polyunsaturated fatty acid 5-lipoxygenase; experiment: Inhibition of 5-lipoxygenase in A23187-stimulated human PMNL assessed as enzyme product formation preincubated 15 mins by RP-HPLC analysis in presence of exogenous arachidonic acid
Summary of the method: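 Freshly isolated human PMNL (5 × 10⁶/ml PGC buffer: PBS pH 7.4, 1 mg/ml glucose, 1 mM CaCl₂) preincubated with compound 15 min at 37 °C. Stimulated with 2.5 µM A23187 plus exogenous AA for 10 min at 37 °C. Stopped with methanol, PGB₁ added as internal standard, lipoxygenase products analysed by HPLC. Mean of n = 3–5.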

[5] = target: T5, Polyunsaturated fatty acid 5-lipoxygenase (Homo sapiens) (UniProt P09917); experiment: Inhibition of human recombinant 5-lipoxygenase expressed in Escherichia coli BL21 assessed as enzyme product formation using arachidonic acid as substrate at 1 uM after 10 mins by RP-HPLC analysis; summary of the method: as §1
T5 sequence (whole entry): T2 sequence (P09917 whole entry)

IC50 (Prostaglandin E synthase) [nM] | IC50 [1] [nM] | inhibition [2] | inhibition [3] | IC50 [4] [nM] | inhibition [5] | Structure (SMILES) | Activity (A549)
2200 | 4500 | inactive | inactive | 1400 | – | CCCCC(Sc1ccc(OCCCOc2cccc3c2CCCC3)cc1)C(=O)O (configuration not stated) | Non-toxic
– | – | – | – | – | inactive | CC(C)c1ccc2c(c1)c(SC(C)(C)C)c(CC(C)(C)C(=O)O)n2Cc1ccc(Cl)cc1 | –
